Reference: ChEMBL document CHEMBL3392953, “Synthesis and biological evaluation of furanoallocolchicinoids” (J Med Chem, 2015)

Key:
Format in all cases: functional, cell-based
ASPC1 = assay: Cytotoxicity against human AsPC1 cells after 72 hrs by MTT assay; details: ASPC1, 72 h
In short: (§1)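 Cells seeded at 3x10^5 cells/mL 24 h before assay (HEK293, AsPC-1 in DMEM; Jurkat, W1308 in RPMI-1640; 10% FCS, 2-ME). Tenfold dilutions from […] to 1 nM added; untreated cells as controls. 72 h incubation, MTT 250 µg/ml added for last 6 h, formazan dissolved in DMSO, OD read. IC50 from titration curves; inhibition index = 1 − OD(treated)/OD(control).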

HEK293 = assay: Cytotoxicity against HEK293 cells after 72 hrs by MTT assay; details: Homo sapiens, HEK293, 72 h; in short: as §1
Jurkat = assay: Cytotoxicity against human Jurkat cells after 72 hrs by MTT assay; in short: as §1
[1] = Cytotoxicity against mouse W1308 cells after 72 hrs by MTT assay; details: W1308, 72 h; in short: as §1

SMILES | IC50 (ASPC1) [µM] | IC50 (HEK293) [µM] | IC50 (Jurkat) [µM] | IC50 [1] [µM]
COc1cc2c(c(OC)c1OC)-c1cc3ccn(C)c3cc1C(=O)CC2 | 0.8 | < 0.2 | < 0.1 | < 0.2
CCN(CC)Cc1cc2cc3c(cc2o1)[C@@H](NC(C)=O)CCc1cc(OC)c(OC)c(OC)c1-3 | 20 | > 100 | > 100 | > 100
